Assay results taken from ChEMBL document CHEMBL4130549, “Synthesis and bioactivities study of new antibacterial peptide mimics: The dialkyl cationic amphiphiles” (Eur J Med Chem, 2018).
Active and inactive are the calls of the source. The rule behind the calls is not given here.

Key:
Enterococcus faecalis = test: Antibacterial activity against Enterococcus faecalis after 16 to 20 hrs by broth microdilution method; type: functional
Method in brief: (§1)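 Broth microdilution per CLSI in cation-adjusted Mueller-Hinton broth; 4-6 h cultures (~10⁸ CFU/mL) diluted to ~10⁶ CFU/mL and mixed 1:1 with twofold dilutions of water-dissolved compound (256 to 0.5 µg/mL). Incubated 16-20 h at 37 °C; MIC read visually. Each concentration run in duplicate, whole experiment repeated at least twice. MRSA, KPC and NDM-1 strains were clinical isolates.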

Staphylococcus aureus [1] = test: Antibacterial activity against methicillin-resistant Staphylococcus aureus isolate M2 after 16 to 20 hrs by broth microdilution method; type: functional
Method in brief: (§2)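 CLSI broth microdilution in cation-adjusted Mueller-Hinton broth. A 4-6 h culture was diluted to about 10⁶ CFU/mL and mixed 1:1 with twofold compound dilutions (256–0.5 µg/mL before mixing) prepared from aqueous stocks. Plates were incubated at 37 °C for 16-20 h. Each concentration was tested in duplicate, and the experiment was repeated at least twice.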

Staphylococcus aureus [2] = test: Antibacterial activity against methicillin-resistant Staphylococcus aureus isolate M6 after 16 to 20 hrs by broth microdilution method; type: functional; method in brief: as §2
Staphylococcus aureus [3] = test: Antibacterial activity against methicillin-resistant Staphylococcus aureus isolate M10 after 16 to 20 hrs by broth microdilution method; type: functional; method in brief: as §2
Klebsiella pneumoniae [4] = test: Antibacterial activity against carbapenemase-producing Klebsiella pneumoniae isolate K1 after 16 to 20 hrs by broth microdilution method; type: functional; method in brief: as §1
Klebsiella pneumoniae [5] = test: Antibacterial activity against carbapenemase-producing Klebsiella pneumoniae isolate K5 after 16 to 20 hrs by broth microdilution method; type: functional; method in brief: as §1
Klebsiella pneumoniae [6] = test: Antibacterial activity against carbapenemase-producing Klebsiella pneumoniae isolate K8 after 16 to 20 hrs by broth microdilution method; type: functional; method in brief: as §1
Klebsiella pneumoniae [7] = test: Antibacterial activity against carbapenemase-producing Klebsiella pneumoniae isolate K9 after 16 to 20 hrs by broth microdilution method; type: functional; method in brief: as §1
Enterobacteriaceae [8] = test: Antibacterial activity against NDM-1-producing Enterobacteriaceae isolate N1 after 16 to 20 hrs by broth microdilution method; type: functional; method in brief: as §1
Enterobacteriaceae [9] = test: Antibacterial activity against NDM-1-producing Enterobacteriaceae isolate N4 after 16 to 20 hrs by broth microdilution method; type: functional; method in brief: as §1
Enterobacteriaceae [10] = test: Antibacterial activity against NDM-1-producing Enterobacteriaceae isolate N7 after 16 to 20 hrs by broth microdilution method; type: functional; method in brief: as §1
Enterobacteriaceae [11] = test: Antibacterial activity against NDM-1-producing Enterobacteriaceae isolate N10 after 16 to 20 hrs by broth microdilution method; type: functional; method in brief: as §1
Staphylococcus aureus [12] = test: Bactericidal activity against methicillin-resistant Staphylococcus aureus after 20 to 24 hrs in presence of 50% serum by broth microdilution method; type: functional, organism-based
Method in brief: (§3)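 MRSA at 10⁵ CFU/mL in 50% Mueller-Hinton broth plus 50% sheep serum, plasma or defibrinated whole blood. Serum and plasma were separated by centrifugation at 3,500 rpm for 10 min. Aqueous compound dilutions (512–4 µg/mL before mixing) were combined 1:3 with the suspension and incubated 20-24 h at 37 °C. Wells were plated on Mueller-Hinton agar for a further 20-24 h; MBC was taken as no colonies.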

Staphylococcus aureus [13] = test: Bactericidal activity against methicillin-resistant Staphylococcus aureus after 20 to 24 hrs in presence of 50% plasma by broth microdilution method; type: functional, organism-based; method in brief: as §3
Staphylococcus aureus [14] = test: Ratio of MBC for methicillin-resistant Staphylococcus aureus in presence of 50% plasma to MBC for methicillin-resistant Staphylococcus aureus; type: functional; method in brief: as §3
Escherichia coli [15] = test: Antibiofilm activity against Escherichia coli ATCC 25922 assessed as bacterial cell viability in biofilm at 4 ug/ml after 24 hrs (reference value: 25.9 log10CFU/ml); type: functional
Method in brief: (§4)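 Mid-log cells at ~10⁵ CFU/mL grown stationary in 96-well plates (S. aureus in MHB for 24 h; E. coli in M9 with 0.02% casamino acids and 0.5% glycerol for 72 h). After washing, biofilms exposed 24 h at 37 °C to 2-128 µg/mL; detached with trypsin-EDTA, serially plated, viability given as log10 CFU/well against an untreated control.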

Escherichia coli [16] = test: Antibiofilm activity against Escherichia coli ATCC 25922 assessed as bacterial cell viability in biofilm at 64 ug/ml after 24 hrs (reference value: 25.9 log10CFU/ml); type: functional; method in brief: as §4
Staphylococcus aureus [17] = test: Ratio of MBEC to MIC for Staphylococcus aureus ATCC 29213; type: functional
Method in brief: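 For MBEC, biofilms grown 24 h at 37 °C from a 1:1000 dilution of exponential-phase culture, washed, exposed 24 h to two-fold compound dilutions in fresh medium, then recovered 24 h in medium alone; MBEC is the lowest concentration with no turbidity. MIC by CLSI broth microdilution in cation-adjusted MHB, ~10^6 CFU/mL inoculum, 37 °C, 16–20 h.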

Escherichia coli [18] = test: Induction of cytoplasmic membrane depolarization in Escherichia coli ATCC 25922 at 20 ug/ml measured every 2 mins for 12 mins by diSC35 staining based fluorescence assay; type: functional, organism-based
Method in brief: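 Mid-log cells (4–6 h) pelleted, washed and resuspended (~10^8 CFU/mL) in PBS for S. aureus, or in 5 mM HEPES, 5 mM glucose and 100 mM KCl (1:1:1) for E. coli. Preloaded with diSC35 (10 µM, 50 µL), 30 min for S. aureus and 40 min plus EDTA (200 µM, 50 µL) for E. coli. Baseline read 8 min (ex 622/em 670 nm), then compound added to 20 µg/mL final and read every 2 min for 12 min. Water control.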

Staphylococcus aureus [19] = test: Induction of inner membrane permeabilization in Staphylococcus aureus ATCC 29213 at 20 ug/ml measured every 2 mins for 12 mins by propidium iodide staining based fluorescence assay; type: functional, organism-based
Method in brief: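 Mid-log cells (~10^8 CFU/mL) pre-incubated with propidium iodide (10 µM, 50 µL), 30 min for S. aureus and 40 min for E. coli. Fluorescence (ex 535/em 617 nm) read for 8 min, then compound added to 20 µg/mL final and monitored every 2 min for 12 min. Water-treated control.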

Escherichia coli [20] = test: Induction of outer membrane permeabilization in Escherichia coli ATCC 25922 at 20 ug/ml measured every 2 mins for 12 mins by NPN staining based fluorescence assay; type: functional, organism-based
Method in brief: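 Mid-log E. coli (~10^8 CFU/mL) in black plates pre-incubated about 40 min with NPN (10 µM, 50 µL). Baseline read 8 min (ex 350/em 420 nm), then compound added to 20 µg/mL final and fluorescence followed every 2 min for 12 min. Water-treated control.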

HeLa [21] = test: Cytotoxicity against human HeLa cells assessed as altered morphology at 1 to 2 times MIC after 24 hrs by optical microscopic method; type: cell-based
Method in brief: (§5)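 HeLa cells kept in DMEM with 10% FBS at 37 °C and 5% CO2, seeded in 12-well plates and left to adhere overnight. Cells then exposed 24 h to 1, 2, 4, 8 and 16 µg/mL, with 0.1% Triton X-100 as positive control and untreated wells as negative control. Cells washed with PBS, imaged for morphology, and stained 15 min at 37 °C with 2 µM calcein AM plus 4.5 µM PI for live/dead fluorescence.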

HeLa [22] = test: Cytotoxicity against human HeLa cells at 1 to 2 times MIC after 24 hrs by calcein AM/propidium iodide staining based fluorescence microscopic method; type: cell-based; method in brief: as §5

| Compound | MIC (Enterococcus faecalis) [mg/L] | MIC (Staphylococcus aureus [1]) [mg/L] | MIC (Staphylococcus aureus [2]) [mg/L] | MIC (Staphylococcus aureus [3]) [mg/L] | MIC (Klebsiella pneumoniae [4]) [mg/L] | MIC (Klebsiella pneumoniae [5]) [mg/L] | MIC (Klebsiella pneumoniae [6]) [mg/L] | MIC (Klebsiella pneumoniae [7]) [mg/L] | MIC (Enterobacteriaceae [8]) [mg/L] | MIC (Enterobacteriaceae [9]) [mg/L] | MIC (Enterobacteriaceae [10]) [mg/L] | MIC (Enterobacteriaceae [11]) [mg/L] | Activity (Staphylococcus aureus [12]) | Activity (Staphylococcus aureus [13]) | Ratio (Staphylococcus aureus [14]) | Activity (Escherichia coli [18]) | Activity (Staphylococcus aureus [19]) | Activity (Escherichia coli [20]) | Activity (HeLa [21]) | Activity (HeLa [22]) | other results |
| --- | --- | --- | --- | --- | --- | --- | --- | --- | --- | --- | --- | --- | --- | --- | --- | --- | --- | --- | --- | --- | --- |
| CCCCCCCCCN(CCCCCCCCC)C(=O)[C@@H](N)CCCCN.Cl.Cl | 1 | 1 | 1 | 0.5 | 2 | 2 | 2 | 2 | 2 | 2 | 2 | 4 | Active | Active | 2 - 4 | Active | Active | Active | Non-Toxic | Non-Toxic | Activity (Escherichia coli [15]): 23.9 log10CFU; Activity (Escherichia coli [16]): 0.3 log10CFU; Ratio (Staphylococcus aureus [17]): 64 |
| CCCCCCCCN(CCCCCCCC)C(=O)[C@@H](N)CCCN=C(N)N.Cl.Cl.Cl | 2 | 1 | 0.5 | 0.5 | 8 | 8 | 4 | 8 | 8 | 8 | 4 | 8 | Active | Active | 2 - 4 | Active | Active | Active |  |  |  |
| CCCCCCCCCCN(CCCCCCCCCC)C(=O)[C@@H](N)CCCN=C(N)N.Cl.Cl.Cl | 2 | 1 | 2 | 2 | 4 | 4 | 4 | 4 | 4 | 4 | 4 | 8 | Active | Active | 2 - 4 | Active | Active | Active |  |  |  |
| CCCCCCCCCN(CCCCCCCCC)C(=O)[C@@H](N)CCCN=C(N)N.Cl.Cl.Cl | 2 | 1 | 2 | 2 | 4 | 4 | 4 | 4 | 4 | 4 | 2 | 4 | Active | Active | 2 - 4 | Active | Active | Active | Non-Toxic | Non-Toxic |  |
| CCCCCCCCCCN(CCCCCCCCCC)C(=O)[C@@H](N)CCCCN.Cl.Cl | 2 | 1 | 1 | 1 | 4 | 4 | 2 | 4 | 4 | 4 | 4 | 4 | Active | Active | 2 - 4 | Active | Active | Active |  |  |  |
| CCCCCCCCN(CCCCCCCC)C(=O)[C@@H](N)CCCCN.Cl.Cl | 2 | 1 | 0.5 | 0.5 | 2 | 2 | 1 | 2 | 8 | 8 | 8 | 8 | Active | Active | 2 - 4 | Active | Active | Active |  |  |  |
